Assays:
Staphylococcus aureus [1] = assay: Antibacterial activity against Staphylococcus aureus ATCC 6538 after 24 hrs by microdilution method; type: functional; conditions: ATCC 6538, 24 h
In short: (§1)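 Broth microdilution in 96-well plates. Bacterial suspensions were adjusted in sterile saline to 1.0 × 10⁵ CFU/ml, prepared daily and kept at 4 °C. Compound was added to LB broth with 1.0 × 10⁴ CFU per well and shaken at 160 rpm for 24 h at […] (so in the source). MIC is the lowest concentration with no visible growth under a binocular microscope. OD655 was also read. Duplicate, repeated three times.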

Bacillus cereus [2] = assay: Antibacterial activity against clinical isolate of Bacillus cereus after 24 hrs by microdilution method; type: functional; in short: as §1
Micrococcus flavus [3] = assay: Antibacterial activity against Micrococcus flavus ATCC 10240 after 24 hrs by microdilution method; type: functional; conditions: ATCC 10240, 24 h; in short: as §1
Listeria monocytogenes [4] = assay: Antibacterial activity against Listeria monocytogenes NCTC 7973 after 24 hrs by microdilution method; type: functional; conditions: NCTC 7973, 24 h; in short: as §1
Pseudomonas aeruginosa [5] = assay: Antibacterial activity against Pseudomonas aeruginosa ATCC 27853 after 24 hrs by microdilution method; type: functional; conditions: ATCC 27853, 24 h; in short: as §1
Salmonella typhimurium [6] = assay: Antibacterial activity against Salmonella Typhimurium ATCC 13311 after 24 hrs by microdilution method; type: functional, Salmonella enterica subsp. enterica serovar Typhimurium; conditions: Salmonella enterica, ATCC 13311, 24 h; in short: as §1
Escherichia coli [7] = assay: Antibacterial activity against Escherichia coli ATCC 35210 after 24 hrs by microdilution method; type: functional; conditions: ATCC 35210, 24 h; in short: as §1
Enterococcus faecalis [8] = assay: Antibacterial activity against Enterococcus faecalis isolated from human after 24 hrs by microdilution method; type: functional; in short: as §1
Staphylococcus aureus [9] = assay: Antibacterial activity against Staphylococcus aureus ATCC 6538 incubated for 24 hrs followed by serial sub-cultivation for 24 hrs by microdilution method; type: functional; conditions: ATCC 6538, 24 h
In short: (§2)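 MBC: after the 24 h LB broth microdilution (1.0 × 10⁴ CFU per well, 160 rpm), wells were serially sub-cultured into fresh broth plates and incubated a further 24 h. MBC is the lowest concentration with no visible growth, taken as 99.5% killing of the original inoculum. Duplicate, repeated three times.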

Bacillus cereus [10] = assay: Antibacterial activity against clinical isolate of Bacillus cereus incubated for 24 hrs followed by serial sub-cultivation for 24 hrs by microdilution; type: functional; in short: as §2
Micrococcus flavus [11] = assay: Antibacterial activity against Micrococcus flavus ATCC 10240 incubated for 24 hrs followed by serial sub-cultivation for 24 hrs by microdilution; type: functional; conditions: ATCC 10240, 24 h; in short: as §2
Listeria monocytogenes [12] = assay: Antibacterial activity against Listeria monocytogenes NCTC 7973 incubated for 24 hrs followed by serial sub-cultivation for 24 hrs by microdilution; type: functional; conditions: NCTC 7973, 24 h; in short: as §2
Pseudomonas aeruginosa [13] = assay: Antibacterial activity against Pseudomonas aeruginosa ATCC 27853 incubated for 24 hrs followed by serial sub-cultivation for 24 hrs by microdilution; type: functional; conditions: ATCC 27853, 24 h; in short: as §2
Salmonella typhimurium [14] = assay: Antibacterial activity against Salmonella Typhimurium ATCC 13311 incubated for 24 hrs followed by serial sub-cultivation for 24 hrs by microdilution; type: functional, Salmonella enterica subsp. enterica serovar Typhimurium; conditions: Salmonella enterica, ATCC 13311, 24 h; in short: as §2
Escherichia coli [15] = assay: Antibacterial activity against Escherichia coli ATCC 35210 incubated for 24 hrs followed by serial sub-cultivation for 24 hrs by microdilution; type: functional; conditions: ATCC 35210, 24 h; in short: as §2
Enterococcus faecalis [16] = assay: Antibacterial activity against Enterococcus faecalis isolated from human incubated for 24 hrs followed by serial sub-cultivation for 24 hrs by microdilution; type: functional; in short: as §2
Aspergillus ochraceus [17] = assay: Antifungal activity against Aspergillus ochraceus ATCC 12066 after 72 hrs by serial dilution technique; type: functional; conditions: ATCC 12066, 72 h
In short: (§3)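 Modified microdilution in 96-well plates. Fungi were kept on malt agar at 4 °C. Spores were washed off in sterile 0.85% saline with 0.1% Tween 80. Compounds were dissolved at 1 mg/ml in 5% DMSO with 0.1% Tween 80 and added to malt broth with inoculum. Plates were shaken at 160 rpm for 72 h at 28 °C. Duplicate, repeated three times.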

Aspergillus niger [18] = assay: Antifungal activity against Aspergillus niger ATCC 6275 after 72 hrs by serial dilution technique; type: functional; conditions: ATCC 6275, 72 h; in short: as §3
Aspergillus flavus [19] = assay: Antifungal activity against Aspergillus flavus ATCC 9643 after 72 hrs by serial dilution technique; type: functional; conditions: ATCC 9643, 72 h; in short: as §3
Talaromyces funiculosus [20] = assay: Antifungal activity against Penicillium funiculosum ATCC 36839 after 72 hrs by serial dilution technique; type: functional; conditions: ATCC 36839, 72 h; in short: as §3
Penicillium ochrochloron [21] = assay: Antifungal activity against Penicillium ochrochloron ATCC 9112 after 72 hrs by serial dilution technique; type: functional; conditions: ATCC 9112, 72 h; in short: as §3
Trichoderma viride [22] = assay: Antifungal activity against Trichoderma viride IAM 5061 after 72 hrs by serial dilution technique; type: functional; conditions: IAM 5061, 72 h; in short: as §3
Candida albicans [23] = assay: Antifungal activity against Candida albicans isolated from human after 72 hrs by serial dilution technique; type: functional; in short: as §3
Aspergillus ochraceus [24] = assay: Antifungal activity against Aspergillus ochraceus ATCC 12066 incubated for 72 hrs followed by serial sub-cultivation for 72 hrs by serial dilution technique; type: functional; conditions: ATCC 12066, 72 h
In short: (§4)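 MFC: material from 72 h malt broth microdilution wells was serially sub-cultured into fresh broth plates and incubated a further 72 h at 28 °C. Fungicidal concentration is taken from growth after sub-culture. Duplicate, repeated three times.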

Aspergillus fumigatus [25] = assay: Antifungal activity against Aspergillus fumigatus isolated from human incubated for 72 hrs followed by serial sub-cultivation for 72 hrs by serial dilution technique; type: functional; in short: as §4
Aspergillus niger [26] = assay: Antifungal activity against Aspergillus niger ATCC 6275 incubated for 72 hrs followed by serial sub-cultivation for 72 hrs by serial dilution technique; type: functional; conditions: ATCC 6275, 72 h; in short: as §4
Aspergillus flavus [27] = assay: Antifungal activity against Aspergillus flavus ATCC 9643 incubated for 72 hrs followed by serial sub-cultivation for 72 hrs by serial dilution technique; type: functional; conditions: ATCC 9643, 72 h; in short: as §4
Talaromyces funiculosus [28] = assay: Antifungal activity against Penicillium funiculosum ATCC 36839 incubated for 72 hrs followed by serial sub-cultivation for 72 hrs by serial dilution technique; type: functional; conditions: ATCC 36839, 72 h; in short: as §4
Penicillium ochrochloron [29] = assay: Antifungal activity against Penicillium ochrochloron ATCC 9112 incubated for 72 hrs followed by serial sub-cultivation for 72 hrs by serial dilution technique; type: functional; conditions: ATCC 9112, 72 h; in short: as §4
Trichoderma viride [30] = assay: Antifungal activity against Trichoderma viride IAM 5061 incubated for 72 hrs followed by serial sub-cultivation for 72 hrs by serial dilution technique; type: functional; conditions: IAM 5061, 72 h; in short: as §4
Candida albicans [31] = assay: Antifungal activity against Candida albicans isolated from human incubated for 72 hrs followed by serial sub-cultivation for 72 hrs by serial dilution technique; type: functional; in short: as §4
Pseudomonas aeruginosa [32] = assay: Ratio of ampicillin MIC to compound MIC for Pseudomonas aeruginosa ATCC 27853; type: functional
Aspergillus ochraceus [33] = assay: Ratio of bifonazole to compound for Aspergillus ochraceus ATCC 12066; type: functional
Aspergillus niger [34] = assay: Ratio of bifonazole to compound for Aspergillus niger ATCC 6275; type: functional
Talaromyces funiculosus [35] = assay: Ratio of bifonazole to compound for Penicillium funiculosum ATCC 36839; type: functional
Penicillium ochrochloron [36] = assay: Ratio of bifonazole to compound for Penicillium ochrochloron ATCC 9112; type: functional
Trichoderma viride [37] = assay: Ratio of bifonazole to compound for Trichoderma viride IAM 5061; type: functional
Candida albicans [38] = assay: Ratio of bifonazole to compound for Candida albicans isolated from human; type: functional
Aspergillus ochraceus [39] = assay: Ratio of ketoconazole to compound for Aspergillus ochraceus ATCC 12066; type: functional
Aspergillus fumigatus [40] = assay: Ratio of ketoconazole to compound for Aspergillus fumigatus isolated from human; type: functional
Penicillium ochrochloron [41] = assay: Ratio of ketoconazole to compound for Penicillium ochrochloron ATCC 9112; type: functional
Candida albicans [42] = assay: Ratio of ketoconazole to compound for Candida albicans isolated from human; type: functional
Aspergillus ochraceus [43] = assay: Antifungal activity against Aspergillus ochraceus after 72 hrs by serial dilution technique

CCNc1nc(C)c(C(=O)/C=C/c2ccc(Cl)cc2)s1
65.3 µM: MIC (Micrococcus flavus [3]) | MIC (Pseudomonas aeruginosa [5]) | MIC (Escherichia coli [7]) | MIC (Aspergillus ochraceus [17]) | MIC (Aspergillus niger [18]) | MIC (Aspergillus flavus [19]) | MIC (Penicillium ochrochloron [21]) | MFC (Aspergillus fumigatus [25]) | MFC (Talaromyces funiculosus [28]) | MFC (Trichoderma viride [30]) | MFC (Candida albicans [31])
49 µM: MIC (Salmonella typhimurium [6]) | MBC (Salmonella typhimurium [14]) | MIC (Aspergillus ochraceus [43])
10: Ratio (Pseudomonas aeruginosa [32]) | Ratio (Aspergillus ochraceus [33]) | Ratio (Aspergillus niger [34]) | Ratio (Talaromyces funiculosus [35]) | Ratio (Penicillium ochrochloron [36]) | Ratio (Trichoderma viride [37]) | Ratio (Candida albicans [38]) | Ratio (Aspergillus ochraceus [39]) | Ratio (Aspergillus fumigatus [40]) | Ratio (Penicillium ochrochloron [41]) | Ratio (Candida albicans [42])
98 µM: MIC (Staphylococcus aureus [1]) | MIC (Listeria monocytogenes [4]) | MBC (Staphylococcus aureus [9]) | MBC (Listeria monocytogenes [12]) | MBC (Pseudomonas aeruginosa [13]) | MBC (Escherichia coli [15])
81.7 µM: MIC (Bacillus cereus [2]) | MIC (Enterococcus faecalis [8]) | MBC (Bacillus cereus [10]) | MBC (Micrococcus flavus [11]) | MBC (Enterococcus faecalis [16]) | MFC (Aspergillus ochraceus [24]) | MFC (Aspergillus niger [26]) | MFC (Aspergillus flavus [27]) | MFC (Penicillium ochrochloron [29])
32.7 µM: MIC (Talaromyces funiculosus [20]) | MIC (Trichoderma viride [22]) | MIC (Candida albicans [23])
